Experiment [1] has as its target T1, Aurora kinase A (Homo sapiens) (UniProt O14965).
T1 sequence (whole entry): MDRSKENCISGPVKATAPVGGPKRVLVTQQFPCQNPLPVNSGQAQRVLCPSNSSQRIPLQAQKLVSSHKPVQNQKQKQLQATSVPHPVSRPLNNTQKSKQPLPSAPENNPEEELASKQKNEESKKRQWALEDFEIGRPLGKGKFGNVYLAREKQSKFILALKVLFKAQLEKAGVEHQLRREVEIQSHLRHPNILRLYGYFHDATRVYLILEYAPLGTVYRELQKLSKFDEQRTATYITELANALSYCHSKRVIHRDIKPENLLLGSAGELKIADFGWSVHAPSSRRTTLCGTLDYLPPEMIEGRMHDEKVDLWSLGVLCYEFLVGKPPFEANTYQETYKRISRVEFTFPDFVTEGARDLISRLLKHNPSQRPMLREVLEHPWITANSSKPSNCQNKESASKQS
Put plainly: Inhibition of Aurora A (unknown origin) at 10 uM using [33P]-ATP and 10 uM ATP after 2 hrs.

The target in experiment [2] is T2, Aurora kinase B (Homo sapiens, UniProt Q96GD4). The experiment in a line: Inhibition of Aurora B (unknown origin) at 10 uM using [33P]-ATP and 10 uM ATP after 2 hrs.
Another experiment addresses T3, Aurora kinase A (Homo sapiens, UniProt O14965).
T3 sequence (O14965 whole entry): T1 sequence (whole entry)
The experiment in a line: Inhibition of Aurora A (unknown origin) using [33P]-ATP and 10 uM ATP after 2 hrs.

Experiment [3] addresses T2, Aurora kinase B. Put plainly: Inhibition of Aurora B (unknown origin) using [33P]-ATP and 10 uM ATP after 2 hrs.
The subject of experiment [4] is Epidermal growth factor receptor (Homo sapiens), P00533 [L858R]. Put plainly: Inhibition of EGFR L858R mutant (unknown origin) at 10 uM. Format: protein assay. A digest of the protocol: (§1)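 Single 10 µM concentration against a 40-kinase panel on the radiometric HotSpot platform. Kinase and substrate were added before ³³P-ATP started the reaction, which ran 2 h at room temperature.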

Experiment [5] has as its target Glycogen synthase kinase-3 beta (Homo sapiens) (UniProt P49841). The experiment in a line: Inhibition of GSK3beta (unknown origin) at 10 uM. The gist of the method:
as §1

The target of experiment [6] is Serine/threonine-protein kinase pim-1 (Homo sapiens) (UniProt P11309). Put plainly: Inhibition of […] (unknown origin) at 10 uM. The gist of the method: as §1
Experiment [7] concerns the target T1, Aurora kinase A (Homo sapiens). The experiment in a line: Inhibition of Aurora A (unknown origin) at 10 uM.

pIC50: −log10 of the molar value. The source made the active and inactive calls. The rule behind the calls is not given here.

T2 sequence (Q96GD4 whole entry): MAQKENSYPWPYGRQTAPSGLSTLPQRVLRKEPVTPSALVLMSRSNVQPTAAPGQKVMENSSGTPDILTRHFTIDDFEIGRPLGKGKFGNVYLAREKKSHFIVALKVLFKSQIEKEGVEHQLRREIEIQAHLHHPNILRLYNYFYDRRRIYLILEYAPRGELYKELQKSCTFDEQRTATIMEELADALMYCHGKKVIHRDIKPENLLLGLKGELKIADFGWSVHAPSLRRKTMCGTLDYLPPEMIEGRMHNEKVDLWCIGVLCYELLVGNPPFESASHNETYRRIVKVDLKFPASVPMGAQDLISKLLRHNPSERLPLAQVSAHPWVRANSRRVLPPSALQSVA
Sequence of Epidermal growth factor receptor (Homo sapiens), P00533 [L858R] (P00533 whole entry L858R): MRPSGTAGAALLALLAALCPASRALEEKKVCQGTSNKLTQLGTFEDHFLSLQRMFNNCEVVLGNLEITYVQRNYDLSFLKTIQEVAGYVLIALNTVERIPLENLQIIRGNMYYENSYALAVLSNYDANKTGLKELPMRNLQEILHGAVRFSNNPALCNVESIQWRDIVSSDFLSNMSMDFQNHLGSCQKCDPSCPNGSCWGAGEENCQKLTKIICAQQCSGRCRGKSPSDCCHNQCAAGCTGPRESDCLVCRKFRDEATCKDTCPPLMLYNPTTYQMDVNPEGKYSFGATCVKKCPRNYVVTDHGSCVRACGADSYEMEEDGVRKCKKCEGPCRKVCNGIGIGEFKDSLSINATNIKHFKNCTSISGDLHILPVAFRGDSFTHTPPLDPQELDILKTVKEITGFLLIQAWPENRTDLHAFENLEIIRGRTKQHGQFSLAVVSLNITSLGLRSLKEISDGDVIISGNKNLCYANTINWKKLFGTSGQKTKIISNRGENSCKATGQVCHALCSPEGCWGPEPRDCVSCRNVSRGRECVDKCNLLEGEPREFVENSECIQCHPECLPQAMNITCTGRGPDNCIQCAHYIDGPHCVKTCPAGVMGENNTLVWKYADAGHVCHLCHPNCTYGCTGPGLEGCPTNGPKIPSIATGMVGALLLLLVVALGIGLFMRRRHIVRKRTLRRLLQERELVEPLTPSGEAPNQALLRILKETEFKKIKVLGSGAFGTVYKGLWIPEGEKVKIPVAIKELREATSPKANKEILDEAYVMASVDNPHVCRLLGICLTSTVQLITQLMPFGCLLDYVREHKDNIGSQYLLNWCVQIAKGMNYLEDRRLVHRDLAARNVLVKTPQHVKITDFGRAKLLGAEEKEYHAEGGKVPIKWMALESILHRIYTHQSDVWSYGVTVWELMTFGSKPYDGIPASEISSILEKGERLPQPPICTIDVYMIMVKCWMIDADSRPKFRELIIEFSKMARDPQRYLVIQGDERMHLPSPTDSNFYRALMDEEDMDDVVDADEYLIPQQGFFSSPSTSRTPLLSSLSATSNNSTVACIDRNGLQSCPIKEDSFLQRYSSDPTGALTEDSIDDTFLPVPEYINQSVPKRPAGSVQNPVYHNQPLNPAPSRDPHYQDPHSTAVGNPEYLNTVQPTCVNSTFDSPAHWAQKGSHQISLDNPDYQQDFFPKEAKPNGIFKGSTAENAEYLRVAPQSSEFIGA
Sequence of Serine/threonine-protein kinase pim-1 (Homo sapiens) (P11309 whole entry, looked up): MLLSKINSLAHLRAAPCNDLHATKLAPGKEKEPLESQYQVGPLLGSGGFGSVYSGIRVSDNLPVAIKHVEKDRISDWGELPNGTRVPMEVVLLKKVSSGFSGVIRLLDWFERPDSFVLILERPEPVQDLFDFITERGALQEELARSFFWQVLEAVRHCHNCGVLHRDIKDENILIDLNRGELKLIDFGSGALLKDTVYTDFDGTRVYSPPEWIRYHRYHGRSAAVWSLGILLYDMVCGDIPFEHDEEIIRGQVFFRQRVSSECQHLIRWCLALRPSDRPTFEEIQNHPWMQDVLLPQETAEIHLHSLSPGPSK
Sequence of Glycogen synthase kinase-3 beta (Homo sapiens) (P49841 whole entry, looked up): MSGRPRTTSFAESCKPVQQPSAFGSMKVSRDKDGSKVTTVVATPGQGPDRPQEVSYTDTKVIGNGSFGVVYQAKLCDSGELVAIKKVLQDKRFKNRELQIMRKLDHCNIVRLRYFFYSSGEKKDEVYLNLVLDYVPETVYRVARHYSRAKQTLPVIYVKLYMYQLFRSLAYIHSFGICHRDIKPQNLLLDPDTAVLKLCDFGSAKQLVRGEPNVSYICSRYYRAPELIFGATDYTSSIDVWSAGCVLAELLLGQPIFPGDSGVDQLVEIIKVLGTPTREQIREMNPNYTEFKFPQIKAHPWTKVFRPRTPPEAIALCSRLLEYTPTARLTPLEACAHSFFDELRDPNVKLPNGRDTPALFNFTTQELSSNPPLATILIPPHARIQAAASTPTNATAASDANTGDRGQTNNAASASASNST

Turning to `COC(=O)c1cccc(-c2cn(-c3ccc(O)c(C(=O)Nc4cccc(C(F)(F)F)c4)c3)nn2)c1`, the inhibition in experiment [1] amounted to 90.5%; against Aurora kinase B [2] it was 57.3%. Also, the pIC50 against Aurora kinase A is 5.74; against Aurora kinase B [3], 4.20.

`COC(=O)c1cccc(NC(=O)c2cc(-n3cc(-c4cc(OC)cc(OC)c4)nn3)ccc2O)c1`: the inhibition was 90.2% in experiment [1] and 71.3% against Aurora kinase B [2]. The results for the pIC50 against Aurora kinase A and against Aurora kinase B [3] were 6.43 and 5.45, respectively.

As to `COc1cc(OC)cc(-c2cn(-c3ccc(O)c(C(=O)Nc4cccc(C(F)(F)F)c4)c3)nn2)c1`, the inhibition result in experiment [4], in experiment [5] and in experiment [6] was “Active” each time. In experiment [7], this compound yielded an inhibition of 74.5%.

On to `COc1cccc(NC(=O)c2cc(-n3cc(-c4cc(OC)cc(OC)c4)nn3)ccc2O)c1`, for which the results for the inhibition (in experiment [1]; against Aurora kinase B [2]) were 83.3% and 50.3%, respectively.

These data come from ChEMBL document CHEMBL3352277, “Click approach to the discovery of 1,2,3-triazolylsalicylamides as potent Aurora kinase inhibitors” (Bioorg Med Chem, 2014).
